Screening data from PubChem.
Hits are enriched below; roughly 4.5% of the tested compounds scored in any of these assays.
OX1R antag-1 = OX1R (human) antagonism; inhibition, % at 6.6 µM; OX1R-expressing cells, FRET antagonist read-out; 330,000 compounds, 1.8% hits; O43613; in the data active = inhibition mostly above about 38%, no sharp cut-off; inactive = mostly below about 40%;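 note: 0% = agonist challenge alone and 100% = reference antagonist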
CHO parental Ca = signal in parental CHO cells, OX1R antagonist counter-screen. inhibition, % at 5.6 µM. 330,000 compounds, 0.63% hits. AID 463079. parental CHO-K1, ATP-induced calcium, Fluo-8 fluorescence;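 active = inhibition above that plate's mean sample inhibition plus 3 SD, cut at about 26% in these data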;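 note: 0% = ATP-challenged DMSO wells and 100% = DMSO wells without ATP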
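test system = CHO parental line | reagent = ATP stimulus | measured by = intracellular calcium via Fluo-8 no-wash fluorescent dye | control set = ATP and no-ATP DMSO wells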
OX1R antag-2 = human HCRTR1 antagonism | AID 434989 | O43613 | inhibition, % at 5 µM | 330,000 compounds, 0.43% hits | CHO/OX1R cells, Fluo-8 calcium fluorescence, orexin A;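 active = inhibition above its plate's threshold, mean inhibition of all tested compounds on the plate plus 3 SD, cut at about 37% in these data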;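 note: 0% = orexin A challenge wells and 100% = SB-334867-A antagonist wells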
TAAR1 antag = antagonists of human TAAR1; 360,000 compounds, 1.5% hits; Q96RJ0; AID 624466; CHO RD-HGA16 TAAR1, Fluo-8 calcium fluorescence, antagonist; inhibition, % at 3 µM;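 active = inhibition above a per-plate cutoff, the mean inhibition of test compounds on that plate plus 3 SD, cut at about 49% in these data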;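 note: 0% = DMSO plus EC80 beta-PEA response and 100% = DMSO alone without agonist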
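System: CHO RD-HGA16 cells bearing hTAAR1. Reagent: EC80 β-phenethylamine stimulus. Schedule: seeding 17-24 h prior, 75-min 37 °C, 30-min RT dye loading. Signal: Fluo-8 intracellular calcium dye fluorescence, real-time kinetic reads. Read-out: % inhibition from peak post-agonist over basal fluorescence ratio. Benchmarks: vehicle wells and EC80 agonist wells. Replicates: n of 1.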
TAAR1 ag = agonists of human TAAR1. Q96RJ0. CHO RD-HGA16 TAAR1, Fluo-8 calcium fluorescence; vehicle wells 0%, saturating PEA agonist 100%. activation, % at 3 µM. 360,000 compounds, 0.99% hits;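 active = activation above the mean activation of all test compounds in the run plus 3 SD, cut at about 38% in these data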
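Signal – calcium-sensitive Fluo-8 signal, excitation 470-495, emission 515-575 nm · System – RD-HGA16 (CHO) cells co-expressing Gα16 and hTAAR1 · Incubation – 17-24 h seeding, 75 min 37 °C dye, 30 min RT · Compound dosing – 3 µM single concentration · Repeats – no replicates (n 1)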
GPR7 antagonist = blocks human GPR7 receptor signaling; P48145; GPR7-expressing cells, fluorescence antagonist assay; inhibition, % at 4.4 µM; 290,000 compounds, 1.1% hits; in the data active = inhibition above about 16%, passing the limit was not always enough;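 note: cells stimulated with the agonist NPW; 0% = agonist with vehicle and 100% = vehicle without agonist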
Target sequence (P48145 whole entry, looked up): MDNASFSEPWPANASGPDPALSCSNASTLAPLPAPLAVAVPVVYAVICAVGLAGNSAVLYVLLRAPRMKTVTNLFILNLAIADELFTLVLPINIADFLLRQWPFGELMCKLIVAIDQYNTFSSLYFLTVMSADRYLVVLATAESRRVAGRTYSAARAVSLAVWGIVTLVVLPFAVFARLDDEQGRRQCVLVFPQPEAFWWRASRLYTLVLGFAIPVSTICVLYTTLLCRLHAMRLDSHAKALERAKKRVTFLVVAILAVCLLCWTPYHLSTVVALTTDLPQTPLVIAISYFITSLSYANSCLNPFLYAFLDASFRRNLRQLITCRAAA
TAAR1 ag conf = human TAAR1 agonism, confirmed; shares compounds with TAAR1 ag; CHO RD-HGA16 TAAR1, Fluo-8 calcium fluorescence; scaled: DMSO 0%, maximal phenethylamine 100%; activation, % at 3 µM; 2,400 compounds, 82% hits;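 active = activation above a cutoff set at the run's mean compound activation plus 3 SD, cut at about 39% in these data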
Ga16 ag counter = nonselective agonist in parental cells, TAAR1 agonist counter-screen; shares compounds with TAAR1 ag; CHO-Ga16 parental, Fluo-8 calcium fluorescence; normalized to maximal ATP response, DMSO zero; 2,400 compounds, 50% hits; activation, % at 3 µM;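 active = activation above the run cutoff, the mean activation over all tested wells plus 3 SD, cut at about 12% in these data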;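 note: 0% = DMSO wells and 100% = maximal ATP response on the peak over basal ratio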
TAAR1 desensitize = TAAR1 response desensitization, agonist counter-screen | shares compounds with TAAR1 ag | CHO RD-HGA16 hTAAR1, Fluo-8 calcium, beta-PEA response inhibition | inhibition, % at 3 µM | 2,400 compounds, 46% hits;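 active = inhibition above the run cutoff, the mean inhibition of all test compounds plus 3 SD, cut at about 49% in these data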;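 note: beta-PEA stimulus applied at its EC80; loss of beta-PEA calcium signal after compound pretreatment read as receptor desensitization; 0% = DMSO with beta-PEA at EC80 and 100% = DMSO alone without agonist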
Ga16 antag count = nonselective Ga16 antagonism, counter-screen; 2,400 compounds, 39% hits; CHO-Ga16 ATP-induced calcium, Fluo-8 fluorescence; AID 651952; shares compounds with TAAR1 ag; inhibition, % at 3 µM;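 active = inhibition above the plate's mean compound inhibition plus 3 SD, computed per plate, cut at about 22% in these data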;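 note: 0% = EC80 ATP with DMSO and 100% = DMSO wells without ATP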
* = called active by the depositor; nt = not tested or not shown.

SMILES | OX1R antag-1 | CHO parental Ca | OX1R antag-2 | TAAR1 antag | TAAR1 ag | GPR7 antagonist | TAAR1 ag conf | Ga16 ag counter | TAAR1 desensitize | Ga16 antag count
NC(=O)COC(=O)CSc1cccc2cccc(Cl)c12 | 16.9 | 1.4 | -7.4 | -19.7 | 5.6 | 5.1 | nt | nt | nt | nt
O=C(O)C1NCCc2ccccc21 (stereo not drawn) | 7.2 | -13.7 | -6.0 | 37.8 | 72.0* | 16.0 | 67.0* | -0.3 | 24.3 | 2.1
Cc1ccc(S(=O)(=O)N2CCN(CC(=O)N3CCOCC3)CC2)cc1 | 15.8 | -8.4 | -6.0 | -19.3 | 2.3 | -1.6 | nt | nt | nt | nt
CC1=C(C(=O)OCc2ccccc2)C(c2ccc(-c3ccccc3)cc2)NC(=O)N1CCCCCC(=O)O (stereo not drawn) | 12.6 | -18.9 | -7.9 | 91.9* | 95.0* | -0.6 | -0.5 | 9.5 | 13.8 | 29.3*
O=C(NC(CSC(=O)c1ccccc1)C(=O)O)OCc1ccccc1 (stereo not drawn) | nt | nt | nt | -7.5 | 2.0 | nt | nt | nt | nt | nt
O=C(/C=C/C(=O)N1CCc2ccccc2C1)N1CCc2ccccc2C1 | 4.7 | -12.0 | -30.2 | 46.7 | 81.8* | 2.5 | 86.8* | 2.5 | 58.3* | 8.5
COc1ccc(-c2oc3ccccc3c2C#Cc2cncn2C)cc1 | 3.6 | -8.5 | 2.7 | 22.9 | 1.0 | nt | nt | nt | nt | nt
COc1ccc(-c2nnc(SCc3nc4ccccc4c(=O)[nH]3)o2)cc1 | 10.8 | 2.3 | 0.5 | 33.3 | 4.2 | -3.8 | nt | nt | nt | nt
O=C(CSC(=S)N1CCCC1)NCCc1ccccc1 | 10.6 | -5.1 | 1.9 | 87.5* | 97.4* | nt | 87.9* | 3.1 | 98.1* | 6.2
Oc1cccc(Nc2ncnc3c2oc2ccccc23)c1 | 5.8 | -9.7 | -24.6 | 21.8 | 4.4 | -3.6 | nt | nt | nt | nt
Nc1nonc1-n1nnc(C(=O)N/N=C/c2cccc(F)c2)c1-c1ccccc1 | 18.1 | -17.3 | -20.2 | 0.3 | 55.5* | 7.0 | 38.5* | 18.5* | 16.0 | 10.9
C#C[C@]1(O)CCC2C3CCC4=Cc5oncc5CC4(C)C3CCC21C (stereo partly drawn) | 25.6 | 15.0 | -17.0 | 75.9* | 62.0* | nt | 59.6* | 42.8* | 53.7* | 35.9*
CC(=O)Nc1ccc(S(=O)(=O)NC2=C(N3CCN(Cc4ccccc4)CC3)C(=O)c3ccccc3C2=O)cc1 | 33.8 | -16.7 | -17.9 | 36.6 | 10.0 | 0.8 | nt | nt | nt | nt
CCN(CC)c1ccc(/C=N/NC(=O)Cc2nnc(NC(=O)Nc3ccccc3)s2)cc1 | 6.3 | -11.7 | -10.0 | 20.8 | 57.3* | -19.5 | 50.4* | -0.3 | 35.7 | 10.9
COc1ccc(C2CC(=O)C(c3ccc(C)cc3)=CN2Cc2ccccc2)cc1 (stereo not drawn) | nt | nt | nt | 21.6 | -1.1 | nt | nt | nt | nt | nt
CC(C)c1c(C(=O)N/N=C/c2cccs2)nnn1-c1nonc1N | 6.3 | -9.6 | -30.0 | 16.9 | 90.5* | -15.5 | 108.1* | 72.2* | 24.2 | 12.0
CC(C)C(N)c1csc(Nc2ccc(C(=O)c3ccccc3)cc2)n1 (stereo not drawn) | nt | nt | nt | -4.2 | 47.6* | nt | 61.5* | 14.4* | 19.8 | 24.6*
Cc1cc(C(=O)COC(=O)c2ccc(O)cc2O)c(C)n1-c1ccc(OC(F)F)cc1 | nt | nt | nt | 45.9 | 0.5 | nt | nt | nt | nt | nt
CCOC(=O)Cc1csc(NC(=O)c2ccc(S(=O)(=O)N3CCOCC3)cc2)n1 | 9.7 | -6.1 | -20.3 | 6.4 | 6.2 | -11.5 | nt | nt | nt | nt
COc1ccc(S(=O)(=O)NCc2csc(-c3cccnc3)n2)cc1 | 13.1 | -10.7 | -7.5 | -10.9 | 1.0 | 6.5 | nt | nt | nt | nt
